Reference: ChEMBL document CHEMBL4689842, “EUbOPEN Chemogenomics Library wave 1” (2021)

Tested on: HEK-293T
Test: Multiplex assay against HEK293T;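 for Population Tubulin-Different-Phenotype (%): share of the cells with healthy nuclei that show this phenotype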
Format: toxicity, cell-based
Details: human
Method in brief: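 Hoechst33342, BioTracker Green Microtubule Cytoskeleton Dye, MitoTracker Red and Annexin V Alexa Fluor 680 were added to live cells at seeding, and imaging on a CQ1 microscope at 37°C and 5% CO2 followed compound addition. Gating by CellPathfinder machine learning separated cells into Hoechst high-intensity objects or normal cells, then normal cells into healthy, pyknosed or fragmented nuclei, then pyknosed cells into mitotic or apoptotic. Per cents of healthy-nucleus cells are reported for the tubulin, mitochondrial-mass and membrane-permeability phenotypes.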

[1] = 12 h, 1 µM, compound concentration 1 uM, replicate 1
[2] = 12 h, 1 µM, compound concentration 1 uM, replicate 2
[3] = 12 h, 10 µM, compound concentration 10 uM, replicate 1
[4] = 12 h, 10 µM, compound concentration 10 uM, replicate 2
[5] = 24 h, 1 µM, compound concentration 1 uM, replicate 1
[6] = 24 h, 1 µM, compound concentration 1 uM, replicate 2
[7] = 24 h, 10 µM, compound concentration 10 uM, replicate 1
[8] = 24 h, 10 µM, compound concentration 10 uM, replicate 2
[9] = 48 h, 1 µM, compound concentration 1 uM, replicate 1
[10] = 48 h, 1 µM, compound concentration 1 uM, replicate 2
[11] = 48 h, 10 µM, compound concentration 10 uM, replicate 1
[12] = 48 h, 10 µM, compound concentration 10 uM, replicate 2

CC(C)N1CCC(C)(C)c2cc(C#Cc3ccc(C(=O)O)cc3)ccc21
Population Apoptotic (%) [1]: 60%
Population Fragmented Nuclei (%) [1]: 13%
Population Healthy Nuclei (%) [1]: 45%
Population Hoechst High Intensity Objects (%) [1]: 17%
Population Membrane Permeable-Phenotype (%) [1]: 2%
Population Mitochondria Different-Phenotype (%) [1]: 74%
Population Mitotic Cells (%) [1]: 40%
Population Normal (%) [1]: 82%
Population Pyknosed Nuclei (%) [1]: 41%
Population Tubulin-Different-Phenotype (%) [1]: 43%
Total Cell Count [1]: 278
Population Apoptotic (%) [2]: 18%
Population Fragmented Nuclei (%) [2]: 4%
Population Healthy Nuclei (%) [2]: 54%
Population Hoechst High Intensity Objects (%) [2]: 8%
Population Membrane Permeable-Phenotype (%) [2]: 8%
Population Mitochondria Different-Phenotype (%) [2]: 12%
Population Mitotic Cells (%) [2]: 81%
Population Normal (%) [2]: 91%
Population Tubulin-Different-Phenotype (%) [2]: 6%
Total Cell Count [2]: 156
Population Apoptotic (%) [3]: 52%
Population Fragmented Nuclei (%) [3]: 51%
Population Healthy Nuclei (%) [3]: 40%
Population Hoechst High Intensity Objects (%) [3]: 64%
Population Membrane Permeable-Phenotype (%) [3]: 5%
Population Mitochondria Different-Phenotype (%) [3]: 66%
Population Mitotic Cells (%) [3]: 47%
Population Normal (%) [3]: 35%
Population Pyknosed Nuclei (%) [3]: 8%
Population Tubulin-Different-Phenotype (%) [3]: 23%
Total Cell Count [3]: 563
Population Apoptotic (%) [4]: 16%
Population Fragmented Nuclei (%) [4]: 32%
Population Healthy Nuclei (%) [4]: 61%
Population Hoechst High Intensity Objects (%) [4]: 44%
Population Membrane Permeable-Phenotype (%) [4]: 4%
Population Mitochondria Different-Phenotype (%) [4]: 12%
Population Mitotic Cells (%) [4]: 83%
Population Normal (%) [4]: 55%
Population Pyknosed Nuclei (%) [4]: 5%
Population Tubulin-Different-Phenotype (%) [4]: 5%
Total Cell Count [4]: 405
Population Apoptotic (%) [5]: 58%
Population Fragmented Nuclei (%) [5]: 13%
Population Healthy Nuclei (%) [5]: 45%
Population Hoechst High Intensity Objects (%) [5]: 19%
Population Membrane Permeable-Phenotype (%) [5]: 6%
Population Mitochondria Different-Phenotype (%) [5]: 52%
Population Mitotic Cells (%) [5]: 41%
Population Normal (%) [5]: 80%
Population Pyknosed Nuclei (%) [5]: 41%
Population Tubulin-Different-Phenotype (%) [5]: 49%
Total Cell Count [5]: 315
Population Apoptotic (%) [6]: 14%
Population Fragmented Nuclei (%) [6]: 4%
Population Healthy Nuclei (%) [6]: 59%
Population Hoechst High Intensity Objects (%) [6]: 4%
Population Membrane Permeable-Phenotype (%) [6]: 7%
Population Mitochondria Different-Phenotype (%) [6]: 4%
Population Mitotic Cells (%) [6]: 85%
Population Normal (%) [6]: 95%
Population Pyknosed Nuclei (%) [6]: 35%
Population Tubulin-Different-Phenotype (%) [6]: 10%
Total Cell Count [6]: 168
Population Apoptotic (%) [7]: 37%
Population Fragmented Nuclei (%) [7]: 56%
Population Healthy Nuclei (%) [7]: 40%
Population Hoechst High Intensity Objects (%) [7]: 62%
Population Membrane Permeable-Phenotype (%) [7]: 6%
Population Mitochondria Different-Phenotype (%) [7]: 37%
Population Mitotic Cells (%) [7]: 62%
Population Normal (%) [7]: 37%
Population Pyknosed Nuclei (%) [7]: 4%
Population Tubulin-Different-Phenotype (%) [7]: 21%
Total Cell Count [7]: 530
Population Apoptotic (%) [8]: 0%
Population Fragmented Nuclei (%) [8]: 29%
Population Healthy Nuclei (%) [8]: 67%
Population Hoechst High Intensity Objects (%) [8]: 46%
Population Membrane Permeable-Phenotype (%) [8]: 3%
Population Mitochondria Different-Phenotype (%) [8]: 6%
Population Mitotic Cells (%) [8]: 100%
Population Normal (%) [8]: 53%
Population Pyknosed Nuclei (%) [8]: 3%
Population Tubulin-Different-Phenotype (%) [8]: 9%
Total Cell Count [8]: 448
Population Apoptotic (%) [9]: 43%
Population Fragmented Nuclei (%) [9]: 15%
Population Healthy Nuclei (%) [9]: 56%
Population Hoechst High Intensity Objects (%) [9]: 17%
Population Membrane Permeable-Phenotype (%) [9]: 6%
Population Mitochondria Different-Phenotype (%) [9]: 29%
Population Mitotic Cells (%) [9]: 56%
Population Normal (%) [9]: 82%
Population Pyknosed Nuclei (%) [9]: 28%
Population Tubulin-Different-Phenotype (%) [9]: 27%
Total Cell Count [9]: 389
Population Apoptotic (%) [10]: 11%
Population Fragmented Nuclei (%) [10]: 9%
Population Healthy Nuclei (%) [10]: 80%
Population Hoechst High Intensity Objects (%) [10]: 2%
Population Membrane Permeable-Phenotype (%) [10]: 5%
Population Mitochondria Different-Phenotype (%) [10]: 2%
Population Mitotic Cells (%) [10]: 88%
Population Normal (%) [10]: 97%
Population Pyknosed Nuclei (%) [10]: 10%
Population Tubulin-Different-Phenotype (%) [10]: 9%
Total Cell Count [10]: 358
Population Apoptotic (%) [11]: 37%
Population Fragmented Nuclei (%) [11]: 57%
Population Healthy Nuclei (%) [11]: 38%
Population Hoechst High Intensity Objects (%) [11]: 66%
Population Membrane Permeable-Phenotype (%) [11]: 7%
Population Mitochondria Different-Phenotype (%) [11]: 12%
Population Mitotic Cells (%) [11]: 62%
Population Normal (%) [11]: 33%
Population Pyknosed Nuclei (%) [11]: 3%
Population Tubulin-Different-Phenotype (%) [11]: 3%
Total Cell Count [11]: 624
Population Apoptotic (%) [12]: 0%
Population Fragmented Nuclei (%) [12]: 23%
Population Healthy Nuclei (%) [12]: 73%
Population Hoechst High Intensity Objects (%) [12]: 52%
Population Membrane Permeable-Phenotype (%) [12]: 4%
Population Mitochondria Different-Phenotype (%) [12]: 1%
Population Mitotic Cells (%) [12]: 100%
Population Normal (%) [12]: 47%
Population Pyknosed Nuclei (%) [12]: 2%
Population Tubulin-Different-Phenotype (%) [12]: 5%
Total Cell Count [12]: 571
